Measurements as given in ChEMBL document CHEMBL4184236, “Design, synthesis and biological evaluation of matrine derivatives as potential anticancer agents” (Bioorg Med Chem Lett, 2018).

What was measured:
CNE-2 [1] = assay: Induction of apoptosis in human CNE2 cells assessed as early apoptotic cells level at 5 uM incubated for 24 hrs by Annexin V-FITC/PI dual staining based flow cytometry (reference value: 3.56%); type: functional
Summary of the method: (§1)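 CNE2 and SMMC-7721 cells were treated for 24 h at 0, 5, 10 or 30 µM, or at 0, 10, 20 or 50 µM depending on compound. Cells were stained with Annexin V-FITC/propidium iodide and quantified by flow cytometry. Apoptotic cells were counted as AV+/PI− (lower right) plus AV+/PI+ (upper right) quadrants.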

CNE-2 [2] = assay: Induction of apoptosis in human CNE2 cells assessed as late apoptotic cells level at 30 uM incubated for 24 hrs by Annexin V-FITC/PI dual staining based flow cytometry (reference value: 1.37%); type: functional; summary of the method: as §1
CNE-2 [3] = assay: Induction of cell cycle arrest in human CNE2 cells assessed as accumulation at G0-G1 phase at 30 uM incubated for 24 hrs by propidium iodide staining based flow cytometry (reference value: 69.3%); type: functional
SMMC-7721 [4] = assay: Induction of apoptosis in human SMMC7721 cells assessed as necrotic cells level at 30 uM incubated for 24 hrs by Annexin V-FITC/PI dual staining based flow cytometry (reference value: 2.47%); type: functional; summary of the method: as §1
CNE-2 [5] = assay: Induction of cell cycle arrest in human CNE2 cells assessed as accumulation at G0-G1 phase at 5 uM incubated for 24 hrs by propidium iodide staining based flow cytometry (reference value: 69.3%); type: functional
CNE-2 [6] = assay: Induction of apoptosis in human CNE2 cells assessed as necrotic cells level at 30 uM incubated for 24 hrs by Annexin V-FITC/PI dual staining based flow cytometry (reference value: 3.43%); type: functional; summary of the method: as §1
SMMC-7721 [7] = assay: Induction of apoptosis in human SMMC7721 cells assessed as viable cells level at 5 uM incubated for 24 hrs by Annexin V-FITC/PI dual staining based flow cytometry (reference value: 95.3%); type: functional; summary of the method: as §1
SMMC-7721 [8] = assay: Induction of apoptosis in human SMMC7721 cells assessed as late apoptotic cells level at 30 uM incubated for 24 hrs by Annexin V-FITC/PI dual staining based flow cytometry (reference value: 0.88%); type: functional; summary of the method: as §1
SMMC-7721 [9] = assay: Induction of apoptosis in human SMMC7721 cells assessed as viable cells level at 10 uM incubated for 24 hrs by Annexin V-FITC/PI dual staining based flow cytometry (reference value: 95.3%); type: functional; summary of the method: as §1
SMMC-7721 [10] = assay: Anticancer activity against human SMMC7721 cells assessed as reduction in cell viability incubated for 48 hrs MTT assay; type: functional, cell-based; conditions: SMMC-7721, 48 h
Summary of the method: (§2)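 MTT assay on human hepatocarcinoma SMMC-7721, lung carcinoma A549 and nasopharyngeal carcinoma CNE2 cells, with matrine as comparator and cisplatin as positive control. IC50 is the concentration that lowers optical density of treated cells by 50% versus untreated cells, given as the mean ± SD of three experiments.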

SMMC-7721 [11] = assay: Induction of apoptosis in human SMMC7721 cells assessed as necrotic cells level at 10 uM incubated for 24 hrs by Annexin V-FITC/PI dual staining based flow cytometry (reference value: 2.47%); type: functional; summary of the method: as §1
CNE-2 [12] = assay: Induction of cell cycle arrest in human CNE2 cells assessed as accumulation at subG1 phase at 10 uM incubated for 24 hrs by propidium iodide staining based flow cytometry (reference value: 0.55%); type: functional
CNE-2 [13] = assay: Induction of apoptosis in human CNE2 cells assessed as early apoptotic cells level at 10 uM incubated for 24 hrs by Annexin V-FITC/PI dual staining based flow cytometry (reference value: 3.56%); type: functional; summary of the method: as §1
SMMC-7721 [14] = assay: Induction of apoptosis in human SMMC7721 cells assessed as early apoptotic cells level at 30 uM incubated for 24 hrs by Annexin V-FITC/PI dual staining based flow cytometry (reference value: 1.36%); type: functional; summary of the method: as §1
CNE-2 [15] = assay: Induction of apoptosis in human CNE2 cells assessed as viable cells level at 5 uM incubated for 24 hrs by Annexin V-FITC/PI dual staining based flow cytometry (reference value: 91.6%); type: functional; summary of the method: as §1
SMMC-7721 [16] = assay: Induction of cell cycle arrest in human SMMC7721 cells assessed as accumulation at S phase at 30 uM incubated for 24 hrs by propidium iodide staining based flow cytometry (reference value: 17.2%); type: functional
SMMC-7721 [17] = assay: Induction of apoptosis in human SMMC7721 cells assessed as early apoptotic cells level at 10 uM incubated for 24 hrs by Annexin V-FITC/PI dual staining based flow cytometry (reference value: 1.36%); type: functional; summary of the method: as §1
CNE-2 [18] = assay: Induction of cell cycle arrest in human CNE2 cells assessed as accumulation at G2/M phase at 5 uM incubated for 24 hrs by propidium iodide staining based flow cytometry (reference value: 19.8%); type: functional
SMMC-7721 [19] = assay: Induction of cell cycle arrest in human SMMC7721 cells assessed as accumulation at subG1 phase at 30 uM incubated for 24 hrs by propidium iodide staining based flow cytometry (reference value: 0.33%); type: functional
SMMC-7721 [20] = assay: Induction of apoptosis in human SMMC7721 cells assessed as viable cells level at 30 uM incubated for 24 hrs by Annexin V-FITC/PI dual staining based flow cytometry (reference value: 95.3%); type: functional; summary of the method: as §1
SMMC-7721 [21] = assay: Induction of cell cycle arrest in human SMMC7721 cells assessed as accumulation at G0-G1 phase at 5 uM incubated for 24 hrs by propidium iodide staining based flow cytometry (reference value: 64.1%); type: functional
CNE-2 [22] = assay: Induction of apoptosis in human CNE2 cells incubated for 24 hrs by Annexin V-FITC/PI dual staining based flow cytometry; type: functional, cell-based; summary of the method: as §1
A549 = assay: Anticancer activity against human A549 cells assessed as reduction in cell viability incubated for 48 hrs MTT assay; type: functional, cell-based; conditions: A549, 48 h; summary of the method: as §2
CNE-2 [23] = assay: Anticancer activity against human CNE2 cells assessed as reduction in cell viability incubated for 48 hrs MTT assay; type: functional, cell-based; conditions: CNE-2, 48 h; summary of the method: as §2
SMMC-7721 [24] = assay: Induction of cell cycle arrest in human SMMC7721 cells assessed as accumulation at subG1 phase at 10 uM incubated for 24 hrs by propidium iodide staining based flow cytometry (reference value: 0.33%); type: functional
SMMC-7721 [25] = assay: Induction of apoptosis in human SMMC7721 cells assessed as late apoptotic cells level at 5 uM incubated for 24 hrs by Annexin V-FITC/PI dual staining based flow cytometry (reference value: 0.88%); type: functional; summary of the method: as §1
CNE-2 [26] = assay: Induction of cell cycle arrest in human CNE2 cells assessed as accumulation at subG1 phase at 30 uM incubated for 24 hrs by propidium iodide staining based flow cytometry (reference value: 0.55%); type: functional
CNE-2 [27] = assay: Induction of cell cycle arrest in human CNE2 cells assessed as accumulation at G2/M phase at 10 uM incubated for 24 hrs by propidium iodide staining based flow cytometry (reference value: 19.8%); type: functional
SMMC-7721 [28] = assay: Induction of cell cycle arrest in human SMMC7721 cells assessed as accumulation at subG1 phase at 5 uM incubated for 24 hrs by propidium iodide staining based flow cytometry (reference value: 0.33%); type: functional
SMMC-7721 [29] = assay: Induction of cell cycle arrest in human SMMC7721 cells assessed as accumulation at G2/M phase at 5 uM incubated for 24 hrs by propidium iodide staining based flow cytometry (reference value: 18.4%); type: functional
SMMC-7721 [30] = assay: Induction of apoptosis in human SMMC7721 cells assessed as early apoptotic cells level at 5 uM incubated for 24 hrs by Annexin V-FITC/PI dual staining based flow cytometry (reference value: 1.36%); type: functional; summary of the method: as §1

IC50 (SMMC-7721 [10]): 4.65 µM
IC50 (A549): 8.05 µM
Compound: COc1cc(Cn2cccc2/C=C2\CC[C@@H]3[C@H]4CCCN5CCC[C@@H](CN3C2=O)[C@@H]45)cc(OC)c1
Activity (CNE-2 [1]): 8.79%
Activity (CNE-2 [2]): 16%
Activity (CNE-2 [3]): 9.89%
Activity (SMMC-7721 [4]): 3.67%
Activity (CNE-2 [5]): 55.2%
Activity (CNE-2 [6]): 6.5%
Activity (SMMC-7721 [7]): 78.1%
Activity (SMMC-7721 [8]): 17%
Activity (SMMC-7721 [9]): 32.8%
Activity (SMMC-7721 [11]): 6.65%
Activity (CNE-2 [12]): 4.35%
Activity (CNE-2 [13]): 25.1%
Activity (SMMC-7721 [14]): 33.1%
Activity (CNE-2 [15]): 85.5%
Activity (SMMC-7721 [16]): 9.28%
Activity (SMMC-7721 [17]): 42%
Activity (CNE-2 [18]): 29.5%
Activity (SMMC-7721 [19]): 3.08%
Activity (SMMC-7721 [20]): 46.3%
Activity (SMMC-7721 [21]): 63%
Activity (CNE-2 [22]): Dose-dependent effect
IC50 (CNE-2 [23]): 3.55 µM
Activity (SMMC-7721 [24]): 6.61%
Activity (SMMC-7721 [25]): 4.06%
Activity (CNE-2 [26]): 4.2%
Activity (CNE-2 [27]): 89.4%
Activity (SMMC-7721 [28]): 4.95%
Activity (SMMC-7721 [29]): 24.1%
Activity (SMMC-7721 [30]): 13.8%
